Data as given in ChEMBL document CHEMBL1833856, “Discovery and kinetic evaluation of 6-substituted 4-benzylthio-1,3,5-triazin-2(1H)-ones as inhibitors of cathepsin B” (Eur J Med Chem, 2011).

What was measured:
[1] = molecular target: T1, Pro-cathepsin H (Homo sapiens) (UniProt P09668); experiment: Inhibition of native cathepsin H isolated from human liver assessed as formation of fluorescent degradation product AMC using Arg-AMC as substrate at 50 uM by fluorescence microplate assay
T1 sequence (whole entry): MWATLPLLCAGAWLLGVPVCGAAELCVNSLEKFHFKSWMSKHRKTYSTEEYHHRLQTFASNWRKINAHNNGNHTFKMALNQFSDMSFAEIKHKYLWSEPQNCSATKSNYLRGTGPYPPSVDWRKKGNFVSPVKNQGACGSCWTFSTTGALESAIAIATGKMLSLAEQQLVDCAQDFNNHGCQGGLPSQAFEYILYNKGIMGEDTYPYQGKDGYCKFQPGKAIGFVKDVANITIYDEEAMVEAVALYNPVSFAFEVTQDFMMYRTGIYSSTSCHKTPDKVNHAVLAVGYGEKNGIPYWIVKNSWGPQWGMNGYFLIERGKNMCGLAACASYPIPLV

Cathepsin B [2] = molecular target: T2, Cathepsin B (Homo sapiens, UniProt P07858); experiment: Inhibition of human recombinant cathepsin B assessed as formation of fluorescent degradation product AMC using Z-Arg-Arg-AMC as substrate at 50 uM by fluorescence microplate assay
[3] = molecular target: Procathepsin L (Homo sapiens) (UniProt P07711); experiment: Inhibition of human recombinant cathepsin L expressed in Escherichia coli assessed as formation of fluorescent degradation product AMC using Z-Phe-Arg-AMC as substrate at 50 uM by fluorescence microplate assay
Cathepsin B [4] = molecular target: T2, Cathepsin B; experiment: Partial mixed-type inhibition of human recombinant cathepsin B assessed as formation of fluorescent degradation product AMC using Z-Arg-Arg-AMC as substrate by Michaelis-Menten method
Outline: (§1)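 Recombinant human catB (133 pM) preactivated 5 min at 37 °C in 100 mM phosphate pH 6.0, 0.1% PEG 8000, 5 mM DTT, 1.5 mM EDTA, 5% DMSO. Initial hydrolysis rates taken across Z-Arg-Arg-AMC (60, 180, 360 µM, as added) and inhibitor (0–70 µM, as added). AMC read ex 380/em 460 nm at 37 °C. Duplicates, two independent runs. β fitted for ES-complex binding.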

Cathepsin B [5] = molecular target: T2, Cathepsin B; experiment: Inhibition of human recombinant cathepsin B assessed as factor by which the product formation changes when the inhibitor binds to the enzyme-substrate complex using Z-Arg-Arg-AMC as substrate by fluorescence microplate assay
Outline: as §1

Cathepsin B [6] = molecular target: T2, Cathepsin B; experiment: Reversible inhibition of human recombinant cathepsin B assessed as formation of fluorescent degradation product AMC using Z-Arg-Arg-AMC as substrate by Michaelis-Menten method
Outline: as §1

Cathepsin B [7] = molecular target: T2, Cathepsin B; experiment: Mixed-type inhibition of human recombinant cathepsin B assessed as formation of fluorescent degradation product AMC using Z-Arg-Arg-AMC as substrate by Michaelis-Menten method
Outline: as §1

Chain of Procathepsin L (Homo sapiens) (P07711 114-333 limits assumed): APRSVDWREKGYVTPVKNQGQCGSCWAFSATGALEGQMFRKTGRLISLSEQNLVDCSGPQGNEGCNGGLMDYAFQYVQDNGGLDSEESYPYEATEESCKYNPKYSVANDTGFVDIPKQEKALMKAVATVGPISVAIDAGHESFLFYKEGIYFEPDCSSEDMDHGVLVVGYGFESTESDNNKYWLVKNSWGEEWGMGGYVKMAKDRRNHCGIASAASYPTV

Compound | inhibition [1] [%] | inhibition (Cathepsin B [2]) [%] | inhibition [3] [%] | Ki (Cathepsin B [4]) [µM] | fold change (FC) (Cathepsin B [5]) | Ki (Cathepsin B [6]) [µM] | Ki (Cathepsin B [7]) [µM]
CC(C)(C)c1ccccc1Nc1nc(Cl)nc(Cl)n1 | -4.16 | -7.27 | 4.36 | – | – | – | –
O=c1nc(SCc2ccccc2)nc(SCc2cccc(Cl)c2)[nH]1 | – | – | – | 4.5 | 0.28 | 5.4 | –
Cc1ccc(-c2nc(S)[nH]c(=O)n2)cc1 | 6.58 | 9.02 | 6.37 | – | – | – | –
O=c1nc(SCc2ccccc2)nc(SCC2CC2)[nH]1 | 10 | – | 42 | – | 0 | 211 | 28.3
O=c1nc(SCc2ccccc2)nc(SCc2cccc(F)c2)[nH]1 | 4.18 | – | 7.68 | 7.4 | 0.22 | 10.2 | –
CN(CCO)c1nc(Cl)nc(Nc2ccccc2CCO)n1 | 0.61 | -3.56 | 11.6 | – | – | – | –
COc1ccc(CSc2nc(SCc3ccccc3)nc(=O)[nH]2)cc1 | – | – | – | 10.3 | 0.2 | 11.1 | –
OCCc1ccccc1Nc1nc(Cl)nc(N2CCOCC2)n1 | -8.72 | -4.76 | – | – | – | – | –
O=c1nc(SCc2ccccc2)nc(S)[nH]1 | 9.63 | 2.5 | 3.79 | – | – | – | –
O=c1nc(SCc2ccccc2)nc(SCc2ccc(F)cc2)[nH]1 | – | – | – | 13.8 | 0.33 | 16.6 | –
O=c1nc(SCc2ccccc2)nc(SCc2ccccc2F)[nH]1 | – | – | – | 9 | 0.36 | 9.5 | –
N#CCSc1nc(SCc2ccccc2)nc(=O)[nH]1 | 4.94 | – | -5.28 | – | 0 | 208 | 51.6
COc1ccc(CNc2nc(Cl)nc(N(C)CCO)n2)cc1 | 7.12 | 0.92 | 9.95 | – | – | – | –
O=c1nc(SCc2ccccc2)nc(SCC2CCCC2)[nH]1 | 10.6 | – | 9.96 | – | 0 | 23 | 8.95
COc1nc(OC)nc(Sc2ccccc2C(=O)O)n1 | – | 2.35 | 15.8 | – | – | – | –
O=c1nc(SCc2ccccc2)nc(SCc2ccccc2[N+](=O)[O-])[nH]1 | – | – | – | 6 | 0.24 | 11.9 | –
COC(=O)c1ccccc1Oc1nc(OC)nc(OC)n1 | -5.34 | -0.33 | -9.64 | – | – | – | –
O=c1nc(SCc2ccccc2)nc(SCc2ccc(Cl)cc2)[nH]1 | 6.91 | – | 85.2 | 2.5 | 0.25 | 4.4 | –
CCSc1nc(SCc2ccccc2)nc(=O)[nH]1 | -4.06 | – | – | – | 0 | 221 | 97.1
O=c1nc(SCc2ccccc2)nc(SCc2cccc([N+](=O)[O-])c2)[nH]1 | 3.92 | – | 81.2 | 3.3 | 0.15 | 11.3 | –
COc1ccc(CCNc2nc(Cl)nc(Cl)n2)cc1OC | -2.17 | -9.7 | -0.33 | – | – | – | –
COc1ccc(CNc2nc(Cl)nc(Cl)n2)cc1 | 6.37 | 3.99 | 0.48 | – | – | – | –
COc1ccccc1CSc1nc(SCc2ccccc2)nc(=O)[nH]1 | 1.06 | 79.6 | 61.3 | 4.4 | 0.22 | 15.6 | –

Compound | inhibition [1] [%] | inhibition (Cathepsin B [2]) [%] | inhibition [3] [%] | Ki (Cathepsin B [4]) [µM] | fold change (FC) (Cathepsin B [5]) | Ki (Cathepsin B [6]) [µM] | Ki (Cathepsin B [7]) [µM]
N#Cc1ccccc1CSc1nc(SCc2ccccc2)nc(=O)[nH]1 | – | – | – | 10.5 | 0.04 | 40.7 | –
C[C@@H](NC(=O)c1ccccc1Nc1nc(Cl)nc(Cl)n1)C(=O)O | – | -1.7 | -5.15 | – | – | – | –
O=c1nc(SCc2ccccc2)nc(SCC2CCC2)[nH]1 | 1.57 | – | 37.4 | – | 0 | 34.1 | 10.1
O=C(O)c1ccccc1Sc1nc(Cl)nc(Cl)n1 | -1.7 | 2.3 | – | – | – | – | –
COc1nc(Nc2ccccc2C(=O)O)nc(OC)n1 | 2.63 | 6.34 | -3.14 | – | – | – | –
CCCSc1nc(SCc2ccccc2)nc(=O)[nH]1 | -4.82 | – | -8.66 | – | 0 | – | –
Clc1nc(Cl)nc(Nc2ccccc2Br)n1 | 4.52 | -1.59 | 0.59 | – | – | – | –
CC(C)OC(=O)[C@H](C)NC(=O)c1ccc(Nc2nc(Cl)nc(Cl)n2)cc1 | 3.02 | 1.68 | -6.12 | – | – | – | –
O=c1nc(-c2cccc([N+](=O)[O-])c2)nc(S)[nH]1 | 7.97 | 4.71 | 7.7 | – | – | – | –
N#Cc1ccc(CSc2nc(SCc3ccccc3)nc(=O)[nH]2)cc1 | 1.55 | – | 44.9 | 10.8 | 0.07 | 24.3 | –
COC(=O)c1ccccc1Nc1nc(Cl)nc(Cl)n1 | -4.23 | -0.92 | 8.76 | – | – | – | –
N#Cc1cccc(CSc2nc(SCc3ccccc3)nc(=O)[nH]2)c1 | – | – | – | 9.1 | 0.02 | 46.7 | –
O=c1nc(-c2ccccc2)nc(S)[nH]1 | 4.86 | -3.22 | -1.89 | – | – | – | –
O=c1nc(SCc2ccccc2)nc(SCc2ccc([N+](=O)[O-])cc2)[nH]1 | – | – | – | 4 | 0.17 | 10 | –
O=c1nc(SCc2ccccc2)nc(SCc2ccccc2Cl)[nH]1 | – | – | – | 3.6 | 0.23 | 7.2 | –
CCc1ccccc1Nc1nc(Cl)nc(Cl)n1 | -2.26 | -3.44 | -1.59 | – | – | – | –
N#Cc1ccc(CSc2nc(SCc3ccccc3)nc(=O)[nH]2)c(F)c1 | – | – | – | 9.7 | 0.07 | 23 | –
O=c1nc(SCc2ccccc2)nc(SCC2CCCCC2)[nH]1 | 10.2 | – | 76.2 | 3.3 | 0.12 | 11.9 | –
COc1cccc(CSc2nc(SCc3ccccc3)nc(=O)[nH]2)c1 | – | – | – | 21.9 | 0.42 | 13 | –
OCCc1ccccc1Nc1nc(Cl)nc(Cl)n1 | – | -3.38 | – | – | – | – | –
COc1nc(OC)nc(Sc2ccccc2C(=O)N[C@@H](C)C(=O)OCc2ccccc2)n1 | 1.34 | 3.18 | -4.25 | – | – | – | –
COc1nc(N[C@H](CCC(=O)O)C(=O)O)nc(OC)n1 | 0.34 | -5.48 | – | – | – | – | –
CCCSc1nc(SCc2ccccc2)[nH]c(=O)n1 | – | – | – | – | – | 259 | 49.4
